We go through nine compounds from ChEMBL document CHEMBL1152809, “Structure-activity relationships of orotidine-5'-monophosphate decarboxylase inhibitors as anticancer agents” (J Med Chem, 2009).

The IC50 is the concentration that gives 50% inhibition.

Calls of active or inactive are those of the source. The calls are words filed in the database; no cut-off is given here.

One data set deals with PC-3. In words: Antitumor activity against human PC3 cells up to 50 uM after 3 days by WST1 assay. The class given is functional, cell-based. The essentials: (§1)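 Cell lines grown in Iscove's MDM with 5% FCS, 50 µM 2-mercaptoethanol, penicillin and streptomycin; suspension lines kept at 0.5-1.5 × 10^6 cells/mL, adherent lines subconfluent. Cells seeded in triplicate at 10^4 cells/100 µL. Compounds were dissolved in water and added immediately at 0 to 100 µM final. WST.1 read at 440 nm on day 3; IC50 taken from OD versus concentration plots.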
(Formazan colour is commonly taken as a measure of viable cells.)

The subject of another data set is ML1. In words: Induction of apoptosis in human OCI-AML1 cells by […]/propidium iodide staining assay. The class given is functional, cell-based. The essentials: (§2)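 Cells seeded in duplicate at 10^5 cells/mL; inhibitors added straight after seeding at 4 µM final, water in control wells. Cells harvested every 24 h, washed in PBS, stained with Annexin V/propidium iodide (1:200) and analysed by FACS; apoptotic cells scored as Annexin V+/PI-, necrotic as Annexin V+/PI+.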

Data set [1] can be described thus: Antitumor activity against human SKW3 cells after 3 days by WST1 assay. Particulars: SKW3, 72 h. The class given is functional, cell-based. An outline of the steps: as §1
The subject of the next data set is T47D. In words: Antitumor activity against human T47D cells up to 50 uM after 3 days by WST1 assay. The class given is functional, cell-based. An outline of the steps: as §1
A short description of data set [2]: Antitumor activity against human OCI-LY7 cells after 3 days by WST1 assay. It is filed as functional, cell-based. Particulars: OCI-Ly7, 72 h. An outline of the steps:
as §1

Data set [3] concerns MCF7. The experiment in a line: Antitumor activity against human MCF7 cells after 3 days by WST1 assay. The class given is functional, cell-based. Particulars: MCF7, 72 h. The essentials: as §1
A short description of data set [4]: Antitumor activity against human LOX cells after 3 days by WST1 assay. It is filed as functional, cell-based. The following applies: 72 h. The essentials:
as §1

In another data set the test system is SKW3. In words: Induction of apoptosis in human SKW3 cells at 4 uM by annexin V/propidium iodide staining assay.
In another data set the test system is OCI-AML2. The experiment in a line: Antitumor activity against human OCI-AML2 cells after 3 days by WST1 assay. The class given is functional, cell-based. The following applies: OCI-AML2, 72 h. An outline of the steps: as §1
A short description of data set [5]: Antitumor activity against human MDA468 cells after 3 days by WST1 assay. It is filed as functional, cell-based. Particulars: MDA-MB-468, 72 h. An outline of the steps: as §1
The species named for the next data set is Homo sapiens. The experiment in a line: Induction of apoptosis in human OCI-My 2 cells 4 uM by […]/propidium iodide staining assay. The class given is functional, cell-based. An outline of the steps:
as §2

The subject of another data set is OCI-Ly7. In words: Induction of apoptosis in human OCI-LY7 cells 4 uM by […]/propidium iodide staining assay. The class given is functional, cell-based. An outline of the steps:
as §2

Data set [6] in a line: Cytotoxicity against human CCD-967 cells up to 50 uM after 3 days by WST1 assay. It is filed as cell-based. Particulars: ccd-967, 72 h. An outline of the steps: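 Cells grown in Iscove's MDM with 5% FCS, 50 µM 2-mercaptoethanol and antibiotics, kept subconfluent if adherent. Seeded in triplicate at 10^4 cells/100 µL with compounds (in water) added at once, 0 to 100 µM final. WST.1 formazan read at 440 nm on day 3; IC50 from OD versus concentration.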

Data set [7] is described as follows: Antitumor activity against human OCI-AML1 cells after 3 days by WST1 assay. It is filed as functional, cell-based. Particulars: ML1, 72 h. The essentials:
as §1

Another data set concerns Hs-578T. In words: Antitumor activity against human Hs 578T cells up to 50 uM after 3 days by WST1 assay. It is filed as functional, cell-based. The essentials: as §1
The nature of data set [8]: Antitumor activity against human OCI-My 2 cells after 3 days by WST1 assay. It is filed as functional, cell-based. The following applies: 72 h. An outline of the steps: as §1
The next data set relates to SNB-19. In words: Antitumor activity against human SNB19 cells up to 50 uM after 3 days by WST1 assay. The class given is functional, cell-based. The essentials: as §1
The test system of a further data set is OVCAR-4. The experiment in a line: Antitumor activity against human OVCAR4 cells after 3 days by WST1 assay. It is filed as functional, cell-based. Particulars: for IC50: OVCAR-4, 72 h. The essentials: as §1
For another data set, the system named is COLO 205. In words: Antitumor activity against human COLO205 cells after 3 days by WST1 assay. The class given is functional, cell-based. The following applies: for IC50: COLO 205, 72 h. The essentials:
as §1

A further data set relates to MDA-MB-468. The experiment in a line: Antitumor activity against human MDA468 cells up to 50 uM after 3 days by WST1 assay. It is filed as functional, cell-based. An outline of the steps:
as §1

For data set [9], the system named is MCF7. In words: Antitumor activity against human MCF7 cells up to 50 uM after 3 days by WST1 assay. It is filed as functional, cell-based. An outline of the steps: as §1

With `O=Cc1c(F)c(=O)[nH]c(=O)n1[C@@H]1O[C@H](CO)[C@@H](O)[C@H]1O`, the outcome in the data set on PC-3, in the data set on T47D, in the data set on Hs-578T and in the data set with SNB-19 was inactive. Further, the outcome with ML1, in the data set with SKW3, in the data set listed under Homo sapiens and in the data set with OCI-Ly7 was Active. In addition, the IC50 in data set [1] was found to be 0.3 µM; in data set [2] it was 0.6 µM; in the data set with MCF7 [3] it was 23.7 µM; in data set [4] it was 0.4 µM; in the data set on OCI-AML2, 0.7 µM; in data set [5], 1.9 µM. Moreover, the IC50 came to 0.3 µM in data set [7] and 0.4 µM in [8]. In data set [6], the Activity result was “Not Active”.
For `[N-]=[N+]=Nc1cc(=O)[nH]c(=O)n1[C@@H]1O[C@H](CO)[C@@H](O)[C@H]1O`, the IC50 (with OVCAR-4; in data set [1]; in the data set with COLO 205; in [2]; in the data set on MCF7 [3]; in data set [4]) was > 50 µM throughout. In addition, the IC50 (with OCI-AML2; in [5]; in data set [7]; in data set [8]) was > 50 µM each time. Besides, the outcome in the data set on PC-3, in the data set with T47D, in the data set with MDA-MB-468, in the data set on MCF7 [9], with Hs-578T and in the data set on SNB-19 was inactive. Also, the Activity result in data set [6] is recorded as “Not Active”.
Regarding `Cc1cc(=O)[nH]c(=O)n1[C@@H]1O[C@H](CO)[C@@H](O)[C@H]1O`, the IC50 (with OVCAR-4; in data set [1]; in the data set on COLO 205; in data set [2]; with MCF7 [3]; in data set [4]) was > 50 µM each time. The half-maximal inhibitory concentration (IC50) (in the data set with OCI-AML2; in data set [5]; in [7]; in data set [8]) was > 50 µM each time. Also, the outcome in the data set with PC-3, with T47D, with MDA-MB-468, in the data set on MCF7 [9], in the data set on Hs-578T and in the data set with SNB-19 was inactive. In addition, in data set [6], the Activity result is reported as “Not Active”.
Take `COC(=O)c1cc(=O)[nH]c(=O)n1[C@@H]1O[C@H](CO)[C@@H](O)[C@H]1O`: the 50% inhibitory concentration (IC50) (with OVCAR-4; in data set [1]; in the data set with COLO 205; in data set [2]; in the data set with MCF7 [3]; in [4]) was > 50 µM in each case. Further, the IC50 with OCI-AML2 was > 50 µM; in [5], > 50 µM; in data set [7], > 50 µM; in data set [8] it was 42.3 µM. Moreover, the outcome in the data set on PC-3, in the data set with T47D, in the data set with MDA-MB-468, in the data set with MCF7 [9], in the data set with Hs-578T and in the data set on SNB-19 was inactive. Moreover, the Activity result in data set [6] was “Not Active”.
As for `O=Cc1cc(=O)[nH]c(=O)n1[C@@H]1O[C@H](CO)[C@@H](O)[C@H]1O`, the result in the data set on OVCAR-4, in the data set on PC-3, with COLO 205, in the data set on T47D, in the data set with MDA-MB-468 and with MCF7 [9] was inactive. For the same compound, the outcome in the data set on Hs-578T and in the data set on SNB-19 was inactive. Further, the IC50 (in [1]; in data set [2]; with MCF7 [3]; in data set [4]; with OCI-AML2; in [5]) was > 50 µM throughout. The IC50 in data set [7] and in data set [8] was > 50 µM in each case. Further, the Activity result in data set [6] is listed as “Not Active”.
In the case of `N#Cc1cc(=O)[nH]c(=O)n1[C@@H]1O[C@H](CO)[C@@H](O)[C@H]1O`, the IC50 (in the data set with OVCAR-4; in [1]; in the data set with COLO 205; in data set [2]; in the data set on MCF7 [3]; in [4]) was > 50 µM each time. For the same compound, the IC50 (with OCI-AML2; in data set [5]; in [7]; in data set [8]) was > 50 µM in each case. Also, the outcome in the data set with PC-3, in the data set with T47D, in the data set on MDA-MB-468, in the data set on MCF7 [9], with Hs-578T and in the data set with SNB-19 was inactive. For the same compound, the Activity entry in data set [6] is given as “Not Active”.
On to `CNc1cc(=O)[nH]c(=O)n1[C@@H]1O[C@H](CO)[C@@H](O)[C@H]1O`, for which the half-inhibitory concentration (IC50) (in the data set with OVCAR-4; in data set [1]; with COLO 205; in data set [2]; with MCF7 [3]; in [4]) was > 50 µM in each case. In addition, the IC50 (in the data set with OCI-AML2; in data set [5]; in [7]; in data set [8]) was > 50 µM each time. The result in the data set on PC-3, in the data set on T47D, in the data set with MDA-MB-468, in the data set on MCF7 [9], with Hs-578T and in the data set with SNB-19 was inactive. For the same compound, the Activity result in data set [6] is recorded as “Not Active”.
With `O=c1cc(I)n([C@@H]2O[C@H](CO)[C@@H](O)[C@H]2O)c(=O)[nH]1`, the half-maximal inhibitory concentration (IC50) with OVCAR-4 was > 50 µM; in data set [1], 18.9 µM; in the data set with COLO 205, > 50 µM; in [2] it was > 50 µM; in the data set with MCF7 [3], > 50 µM; in data set [4], > 50 µM. The IC50 is > 50 µM with OCI-AML2, > 50 µM in [5], 15.3 µM in [7] and 27.8 µM in data set [8]. The result in the data set on PC-3, in the data set on T47D, in the data set with MDA-MB-468, in the data set with MCF7 [9], with Hs-578T and in the data set with SNB-19 was inactive. Moreover, the Activity result in data set [6] is on record as “Not Active”.
For `CN(C)c1cc(=O)[nH]c(=O)n1[C@@H]1O[C@H](CO)[C@@H](O)[C@H]1O`, the IC50 (with OVCAR-4; in [1]; in the data set on COLO 205; in [2]; in the data set with MCF7 [3]; in [4]) was > 50 µM each time. In addition, the IC50 (in the data set on OCI-AML2; in [5]; in [7]; in [8]) was > 50 µM in each case. For the same compound, the result in the data set with PC-3, in the data set on T47D, in the data set on MDA-MB-468, in the data set on MCF7 [9], with Hs-578T and in the data set on SNB-19 was inactive. Further, the Activity result in [6] is given as “Not Active”.
